# Source: ChEMBL document CHEMBL1124613, “Synthesis, tubulin binding, antineoplastic evaluation, and structure-activity relationship of oncodazole analogues” (J Med Chem, 1989)
# Key:
# [1] = biological target: Tubulin alpha chain (Sus scrofa, UniProt P02550); test: Displacement of 5.8 uM [3H]-oncodazole from homogeneous tubulin.
# Outline: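 Equilibrium binding to soluble, homogeneous tubulin, measured by displacement of 5.8 μM [³H]oncodazole. IC50 (μM) is the concentration that displaces the label, given as mean ± SEM.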
# [2] = test system: B16; test: Inhibition B16 melanoma cell monolayer proliferation; assay type: functional, cell-based; conditions: Mus musculus
# Outline: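 Mouse B16 melanoma cells grown as monolayers with continuous 72-h exposure to compound. IC50 is the concentration that inhibits proliferation by 50%.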
# [3] = test system: Mus musculus; test: In vivo percent increase in life span at Maximum tolerated dose in syngeneic B6D2F1 female mice bearing ip implanted P388 leukemia; Negative; assay type: functional
# Outline: (§1)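 Female B6D2F1 mice given ip implants of 10⁶ P388 leukemia cells. Drug given ip on days 1-5 after implantation at 320-20 mg/kg per day; maximally tolerated dose reported in mg/kg per day. Percent increase in lifespan taken at that dose from median survival time versus untreated controls. Under 25% increase counts as negative.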
# [4] = test system: Mus musculus; test: In vivo Maximum tolerated dose in syngeneic B6D2F1 female mice bearing ip implanted P388 leukemia.; assay type: functional; outline: as §1
# [5] = test system: Mus musculus; test: In vivo percent increase in life span at Maximum tolerated dose in syngeneic B6D2F1 female mice bearing ip implanted P388 leukemia.; assay type: functional; outline: as §1
# [6] = test system: Mus musculus; test: Compound was tested in vivo for percent increase in life span at Maximum tolerated dose in syngeneic B6D2F1 female mice bearing intraperitoneally implanted P388 leukemia (exp 2); assay type: functional; outline: as §1
# Chain of Tubulin alpha chain (P02550 whole entry, looked up): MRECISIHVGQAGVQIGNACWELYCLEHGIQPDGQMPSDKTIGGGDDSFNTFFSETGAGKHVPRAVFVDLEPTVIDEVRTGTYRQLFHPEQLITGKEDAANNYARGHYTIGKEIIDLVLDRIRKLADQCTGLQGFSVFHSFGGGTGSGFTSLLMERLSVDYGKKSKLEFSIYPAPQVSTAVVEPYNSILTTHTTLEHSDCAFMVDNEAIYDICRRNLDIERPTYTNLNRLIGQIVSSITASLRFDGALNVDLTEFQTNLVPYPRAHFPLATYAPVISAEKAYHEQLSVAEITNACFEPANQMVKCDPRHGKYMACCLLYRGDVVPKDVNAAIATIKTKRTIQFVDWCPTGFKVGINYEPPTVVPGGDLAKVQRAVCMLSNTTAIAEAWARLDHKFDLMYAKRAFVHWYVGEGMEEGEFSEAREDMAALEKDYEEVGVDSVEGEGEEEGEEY
SMILES,IC50 [1],IC50 [2],ILS [3],MTD [4],ILS [5],ILS [6]
COC(=O)Nc1nc2cc(C(=O)c3cc(CO)cs3)ccc2[nH]1,22 µM,1800 nM,,,,
COC(=O)Nc1nc2cc(C(=O)c3cc(CC(=O)O)cs3)ccc2[nH]1,442 µM,2000 nM,<25%,80 mg/kg,,
CCCOC(=O)Nc1nc2cc(C(=O)c3cccs3)ccc2[nH]1,,500 nM,<25%,>320 mg/kg,,
COC(=O)Nc1nc2cc(C(=O)c3cccs3)ccc2n1C,,20000 nM,<25%,160 mg/kg,,
COC(=O)Nc1nc2cc(C(=O)c3ccc(C)s3)ccc2[nH]1,,10000 nM,<25%,160 mg/kg,,
COC(=O)Nc1nc2cc(C(=O)c3cccs3)ccc2n1CCN,,30000 nM,<25%,80 mg/kg,,
COC(=O)Nc1nc2ccc(C(=O)c3cc(C([N+]#N)C(F)(F)F)cs3)cc2[nH]1 (centres undefined),8.3 µM,140 nM,,,,
COC(=O)Nc1nc2cc(C(=O)c3cc(C)cs3)ccc2[nH]1,17.6 µM,100 nM,,80 mg/kg,95%,
COC(=O)Nc1nc2cc(C(=O)c3cccs3)c(C)cc2[nH]1,,8000 nM,<25%,>320 mg/kg,,
COC(=O)N(C)c1nc2cc(C(=O)c3cccs3)ccc2[nH]1,,50000 nM,<25%,40 mg/kg,,
COC(=O)Nc1nc2cc(C(=O)c3cc(CC#N)cs3)ccc2[nH]1,2.9 µM,20 nM,,160 mg/kg,80%,80%
COC(=O)Nc1nc2cc(C(=O)c3cc(CNC(=O)OC(C)(C)C)cs3)ccc2[nH]1,23.3 µM,500 nM,<25%,160 mg/kg,,
COC(=O)Nc1nc2cc(C(=O)c3cc(CC(=O)OC(C)(C)C)cs3)ccc2[nH]1,7.5 µM,70 nM,,160 mg/kg,105%,
COC(=O)Nc1nc2ccc(C(=O)c3cc(COC(=O)c4ccccc4)cs3)cc2[nH]1,1.95 µM,,,,,
COC(=O)Nc1nc2cc(C(=O)c3cc(C(=O)C(F)(F)F)cs3)ccc2[nH]1,16 µM,140 nM,,,,
COC(=O)Nc1nc2cc(C(=O)c3cccs3)ccc2n1CCCCN,,30000 nM,<25%,80 mg/kg,,
CCOC(=O)Cc1csc(C(=O)c2ccc3[nH]c(NC(=O)OC)nc3c2)c1,0.88 µM,20 nM,,80 mg/kg,55%,55%
COC(=O)Nc1nc2cc(C(=O)c3cccs3)ccc2n1CCNC(=O)OCc1ccccc1,,20000 nM,,,,
COC(=O)Nc1nc2c(C)c(C(=O)c3cccs3)ccc2[nH]1,106 µM,4000 nM,<25%,40 mg/kg,,
CCOC(=O)Nc1nc2cc(C(=O)c3cccs3)ccc2[nH]1,,200 nM,<25%,160 mg/kg,,
COC(=O)Nc1nc2cc(C(=O)c3cc(CC(=O)NCCN)cs3)ccc2[nH]1,,> 70000 nM,<25%,80 mg/kg,,
COC(=O)Nc1nc2cc(C(=O)c3cc(CN)cs3)ccc2[nH]1,120 µM,2000 nM,<25%,20 mg/kg,,
COC(=O)Cc1csc(C(=O)c2ccc3[nH]c(NC(=O)OC)nc3c2)c1,5 µM,40 nM,,30 mg/kg,65%,
COC(=O)Nc1nc2c(C)cc(C(=O)c3cccs3)cc2[nH]1,0.86 µM,60 nM,,30 mg/kg,45%,50%
CC(C)OC(=O)Nc1nc2cc(C(=O)c3cccs3)ccc2[nH]1,14 µM,200 nM,,320 mg/kg,45%,30%
COC(=O)Nc1nc2cc(C(=O)c3cc(CC(=O)OCc4ccccc4)cs3)ccc2[nH]1,5.2 µM,,,,,
COC(=O)Nc1nc2cc(C(=O)c3sccc3C)ccc2[nH]1,,2000 nM,<25%,>320 mg/kg,,
COC(=O)Nc1nc2cc(C(=O)c3cccs3)ccc2[nH]1 [NOCODAZOLE],5.7 µM,100 nM,,80 mg/kg,75%,
COC(=O)Nc1nc2ccc(C(=O)c3cccs3)cc2n1C [NOCODOZOLE],,40000 nM,<25%,>320 mg/kg,,
